Data set [1] in a line: Lipophilicity, logD of compound. Type of data set: physicochemical. Particulars: octanol/water.
The nature of data set [2]: Drug level in mouse plasma at 40 mg/kg, po administered as single dose measured after 8 hrs. In kind it is ADME, organism-based. The method, boiled down: (§1)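 Plasma was taken from Colo205 tumour-bearing female nude mice sacrificed 1 or 8 h after a single 40 mg/kg oral dose. Drug concentrations were measured in µM.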
The nature of data set [3]: Drug level in mouse plasma at 40 mg/kg, po administered as single dose measured after 1 hr. Type of data set: ADME, organism-based. In outline: as §1
Data set [4] can be described thus: Volume of distribution at steady state in rat. Type of data set: ADME. Particulars: in vivo, read-out: Vdss.
Data set [5] in a line: Volume of distribution at steady state in mouse. In kind it is ADME, organism-based. The following applies: in vivo, read-out: Vdss.
Data set [6] can be described thus: Clearance in dog. The following applies: in vivo. In kind it is ADME, Canis lupus familiaris.
The next data set relates to MDR1. In words: Apparent permeability in LLC-PK1 cells expressing MDR1. In kind it is ADME, cell-based, Sus scrofa. The following applies: pig. The method, boiled down: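 The cells were MDR1-LLC PK1, a line engineered to express the P-gp efflux pump. Permeability was taken as apical-to-basolateral Papp (10⁻⁶ cm/s), and the efflux ratio was also derived.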
Data set [7] can be described thus: Metabolic stability in rat hepatocytes assessed as intrinsic clearance measured per million cells. Type of data set: ADME, cell-based, Hepatocyte. The following applies: read-out: CLH.
Data set [8] in a line: Half life in dog. Type of data set: ADME, Canis lupus familiaris. Particulars: in vivo.
A short description of data set [9]: Oral bioavailability in mouse. Particulars: in vivo. Type of data set: ADME, organism-based.
Data set [10] can be described thus: Metabolic stability in mouse hepatocytes assessed as intrinsic clearance measured per million cells. In kind it is ADME, cell-based, Hepatocyte. Particulars: read-out: CLH.
A short description of data set [11]: Clearance in rat. Type of data set: ADME. The following applies: in vivo.
Data set [12] is described as follows: Oral bioavailability in dog. Type of data set: ADME, organism-based, Canis lupus familiaris. Particulars: in vivo.
Data set [13] in a line: Volume of distribution at steady state in dog. The following applies: in vivo, read-out: Vdss. Type of data set: ADME, Canis lupus familiaris.
The nature of data set [14]: Metabolic stability in dog hepatocytes assessed as intrinsic clearance measured per million cells. Particulars: read-out: CLH. Type of data set: ADME, cell-based, Canis lupus familiaris, Hepatocyte.
A short description of data set [15]: Half life in guinea pig. Type of data set: ADME, Cavia porcellus. Particulars: in vivo.
Data set [16] is described as follows: Half life in mouse. Particulars: in vivo. Type of data set: ADME, organism-based.
A short description of data set [17]: Half life in rat. Particulars: in vivo. Type of data set: ADME.
The nature of data set [18]: Clearance in guinea pig. In kind it is ADME, Cavia porcellus. The following applies: in vivo.
Data set [19] can be described thus: Metabolic stability in human hepatocytes assessed as intrinsic clearance measured per million cells. In kind it is ADME, cell-based, Hepatocyte. Particulars: read-out: CLH.
Data set [20] is described as follows: Volume of distribution at steady state in guinea pig. Type of data set: ADME, Cavia porcellus. Particulars: in vivo, read-out: Vdss.
Data set [21] in a line: Clearance in mouse. Type of data set: ADME, organism-based. The following applies: in vivo.
Data set [22] can be described thus: Oral bioavailability in rat. Particulars: in vivo. Type of data set: ADME, organism-based.
Data set [23] is described as follows: Metabolic stability in rat liver microsomes assessed as intrinsic clearance. Particulars: read-out: CLH. In kind it is ADME, Microsome.
The nature of data set [24]: Metabolic stability in human liver microsomes assessed as intrinsic clearance. Type of data set: ADME, Microsome. The following applies: read-out: CLH.

A value given as a limit tells only on which side of the number the result lay.

With `Cc1ccc(-c2c[nH]cn2)cc1NC(=O)c1ccc(OCc2ccccn2)cc1`, the log distribution coefficient (logD) in [1] was determined as 2.8.
The compound `Cc1ccc(-c2nccn2C)cc1NC(=O)c1ccc(OCc2ccccn2)cc1` registered a logD in [1] of 2.8.
As to `Cc1ccc(-c2ncc[nH]2)cc1NC(=O)c1ccc(OCc2ccccn2)cc1`, in [2], the concentration at 8 h came to 7.5 µM. Moreover, the logD in [1] turned out to be 3.
In turn, `Cc1ccc(-c2cn(C)cn2)cc1NC(=O)c1ccc(OCc2ccccn2)cc1` yielded a concentration at 8 h in [2] of 16 µM. In addition, in data set [1], the logD is 2.5. Also, the concentration at 1 h in [3] turned out to be 63 µM.
On to `Cc1nc(-c2ccc(C)c(NC(=O)c3ccc(OCc4ccccn4)cc3)c2)c[nH]1`, for which the logD in [1] stood at 3.
Compound `Cc1ccc(-c2[nH]cnc2C)cc1NC(=O)c1ccc(OCc2ccccn2)cc1` had a logD in data set [1] of 2.9.
Still for that read-out and setting: the result for `Cc1ccc(-c2cn(C)c(C)n2)cc1NC(=O)c1ccc(OCc2ccccn2)cc1` reads 2.7.
With `Cc1cc(C)c(-c2ncc[nH]2)cc1NC(=O)c1ccc(OCc2ccccn2)cc1`, the Vd in data set [4] is 1.2 L/kg; in [5], 1.6 L/kg; in data set [13] it was 0.9 L/kg; in data set [20] it was 1.8 L/kg. In addition, the clearance in data set [6] was found to be 4 mL/min/kg; in data set [11], 24 mL/min/kg; in [18] it was 18 mL/min/kg; in data set [21], 31 mL/min/kg. Further, the Papp with MDR1 turned out to be 7.5 ×10⁻⁶ cm/s. The hepatocyte CLint in data set [7] was determined as 18 µL/min/1e6 cells; in [10] it was 6.6 µL/min/1e6 cells; in data set [14], 1.4 µL/min/1e6 cells; in data set [19] it was 9 µL/min/1e6 cells. The half-life in [8] was 3.3 h; in data set [15], 1.5 h; in [16], 0.7 h; in data set [17], 1.1 h. Further, the bioavailability in data set [9] was determined as 75%; in [12], 100%; in data set [22], 100%. This compound gave a concentration at 8 h in data set [2] of 1.9 µM. The logD in data set [1] turned out to be 3.1. The compound further displayed a concentration at 1 h in data set [3] of 22.3 µM.
Turning to `Cc1cc(F)c(-c2ncc[nH]2)cc1NC(=O)c1ccc(OCc2ccccn2)cc1`, the hepatocyte CLint in data set [7] stood at 14 µL/min/1e6 cells. The same compound gave a concentration at 8 h in data set [2] of 20 µM. The logD in [1] is 3. The same compound had a concentration at 1 h in [3] of 58 µM.
With `Cc1cc(Cl)c(-c2cn(C)cn2)cc1NC(=O)c1ccc(OCc2ccccn2)cc1`, in data set [1], the logD was found to be 3.1.
In data set [1], `Cc1cc(Cl)c(-c2cn(C)c(C)n2)cc1NC(=O)c1ccc(OCc2ccccn2)cc1` gave a logD of 3.3.
Turning to `Cc1cc(C)c(-c2nc3ccccc3[nH]2)cc1NC(=O)c1ccc(OCc2ccccn2)cc1`, the microsomal CLint in data set [23] was 21 µL/min/mg; in data set [24], 30 µL/min/mg. Moreover, in [1], the logD is > 3.5.
As for `Cc1cc(C)c(-c2cn(C)cn2)cc1NC(=O)c1ccc(OCc2ccccn2)cc1`, the Vd in data set [4] was determined as 0.2 L/kg; in [5], 0.4 L/kg; in data set [13] it was 0.5 L/kg; in data set [20], 0.5 L/kg. Besides, the clearance in data set [6] was determined as 4.7 mL/min/kg; in data set [11] it was 1.7 mL/min/kg; in data set [18], 1.6 mL/min/kg; in data set [21], 6.1 mL/min/kg. Moreover, the Papp in the data set with MDR1 was 16.5 ×10⁻⁶ cm/s. The hepatocyte CLint in data set [7] is 19 µL/min/1e6 cells; in data set [10], < 1 µL/min/1e6 cells; in data set [14], 10 µL/min/1e6 cells; in [19], 6 µL/min/1e6 cells. Besides, the half-life is 1.4 h in [8], 4.2 h in [15], 0.8 h in data set [16] and 2.4 h in [17]. The figures for the bioavailability in data set [9], in data set [12] and in [22] were 70%, 32% and 90%, respectively. Also, the concentration at 8 h in [2] stood at 16 µM. The compound further showed a pH-dependent lipophilicity (logD) in [1] of 3. In addition, in [3], the concentration at 1 h was determined as 94 µM.
With `Cc1cc(C)c(-c2cccc(N)n2)cc1NC(=O)c1ccc(OCc2ccccn2)cc1`, the microsomal CLint in data set [23] was determined as 155 µL/min/mg; in data set [24], 88 µL/min/mg. Besides, the logD in data set [1] is > 3.
On to `Cc1ccc(-c2cnc(C)n2C)cc1NC(=O)c1ccc(OCc2ccccn2)cc1`, for which the concentration at 8 h in data set [2] came out at 0.08 µM. The same compound yielded a log distribution coefficient (logD) in [1] of 2.8. The concentration at 1 h in data set [3] stood at 1.8 µM.
In turn, `Cc1ccc(-c2ncc[nH]2)c(C)c1NC(=O)c1ccc(OCc2ccccn2)cc1` came in with a concentration at 8 h in data set [2] of 0.14 µM. Moreover, the logD in data set [1] came out at 2.8. Moreover, the concentration at 1 h in data set [3] was found to be 3.3 µM.
`Cc1csc(-c2cc(NC(=O)c3ccc(OCc4ccccn4)cc3)c(C)cc2C)n1`: the microsomal CLint worked out at 147 µL/min/mg in data set [23] and 513 µL/min/mg in data set [24]. Besides, the logD in data set [1] was > 3.
Regarding `Cc1cc(C)c(-c2cnc(C)n2C)cc1NC(=O)c1ccc(OCc2ccccn2)cc1`, the hepatocyte CLint in data set [7] amounted to 32 µL/min/1e6 cells; in data set [19], 12 µL/min/1e6 cells. Also, the concentration at 8 h in data set [2] is 0.28 µM. The compound further registered a logD in data set [1] of 2.8. For the same compound, the concentration at 1 h in data set [3] is 2.9 µM.
In the case of `Cc1cc(Cl)c(-c2nccn2C)cc1NC(=O)c1ccc(OCc2ccccn2)cc1`, the logD in [1] was determined as 3.2.
On the same count and under the same terms, the result for `Cc1cc(Cl)c(-c2ncc[nH]2)cc1NC(=O)c1ccc(OCc2ccccn2)cc1` reads > 3.
As to `Cc1cc(C)c(-c2ccc(N)cn2)cc1NC(=O)c1ccc(OCc2ccccn2)cc1`, the results for the microsomal CLint in [23] and in data set [24] were 32 µL/min/mg and 9 µL/min/mg, respectively. Also, in data set [1], the logD amounted to 3.2.
Regarding `Cc1cc(C)c(-c2cccnc2)cc1NC(=O)c1ccc(OCc2ccccn2)cc1`, the microsomal CLint was 78 µL/min/mg in [23] and 62 µL/min/mg in data set [24]. The logD in data set [1] is > 3.
With `Cc1cc(C)c(-c2ccccn2)cc1NC(=O)c1ccc(OCc2ccccn2)cc1`, the results for the microsomal CLint in [23] and in data set [24] were 296 µL/min/mg and 209 µL/min/mg, respectively. The pH-dependent lipophilicity (logD) in [1] was > 3.
Turning to `Cc1cc(C)c(-c2ccc(N)nn2)cc1NC(=O)c1ccc(OCc2ccccn2)cc1`, the microsomal CLint is 8 µL/min/mg in data set [23] and < 4 µL/min/mg in [24]. The compound further returned a concentration at 8 h in data set [2] of 2.7 µM. In data set [1], this compound showed a logD of 2.6. Moreover, in data set [3], the concentration at 1 h was 33 µM.
For the compound `Cc1cc(C)c(-c2c(C)nn(C)c2C)cc1NC(=O)c1ccc(OCc2ccccn2)cc1`, the microsomal CLint came out at 271 µL/min/mg in data set [23] and 122 µL/min/mg in data set [24]. In [1], the logD is > 3.
In the case of `Cc1cc(C)c(-c2c[nH]nc2C)cc1NC(=O)c1ccc(OCc2ccccn2)cc1`, the microsomal CLint in [23] stood at 55 µL/min/mg; in data set [24], 20 µL/min/mg. In [2], the concentration at 8 h amounted to 0.23 µM. Besides, the logD in data set [1] was > 3. In data set [3], this compound came in with a concentration at 1 h of 5.5 µM.
Regarding `CS(=O)(=O)c1ccc(C(=O)Nc2ccc(Cl)c(-c3ccccn3)c2)c(Cl)c1` [VISMODEGIB], the hepatocyte CLint is 16 µL/min/1e6 cells in [7] and < 1 µL/min/1e6 cells in [19]. Also, the bioavailability in data set [9] came to 33%; in [22] it was 49%. In addition, the figures for the clearance in data set [11] and in [21] were 2 mL/min/kg and 5.6 mL/min/kg, respectively. Further, the concentration at 8 h in [2] is 18.8 µM. Further, the half-life in data set [16] was 1 h; in [17] it was 1.9 h. The compound also registered a logD in data set [1] of 2.8. In [3], the concentration at 1 h stood at 10.3 µM.

The values are drawn from ChEMBL document CHEMBL4610013, “Heteroarylamide smoothened inhibitors: Discovery of N-[2,4-dimethyl-5-(1-methylimidazol-4-yl)phenyl]-4-(2-pyridylmethoxy)benzamide (AZD8542) and N-[5-(1H-imidazol-2-yl)-2,4-dimethyl-phenyl]-4-(2- pyridylmethoxy)benzamide (AZD7254)” (Bioorg Med Chem, 2020).
